Experimental data from ChEMBL document CHEMBL4808178 (J Med Chem, 2021).
The source made the active and inactive calls. The rule behind the calls is not given here.

Tests used:
HCT-116 [1] = assay: Inhibition of cell stemness in human HCT116 cells assessed as reduction in OCT4 mRNA transcription levels at 20 uM after 24 hrs by RT-qPCR analysis; assay type: functional, cell-based
In short: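 Sorted ALDH⁺ HCT-116 cells treated 24 h; TRIZOL RNA, one-step RT-qPCR (RT 10 min 55 °C; 95 °C 1 min; 39 cycles 95 °C 10 s/60 °C 30 s) with melting-curve check; β-actin reference; fold change by 2^−ΔΔCt; t test, mean ± SD, n = 3.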

[2] = Toxicity in BALB/c mouse xenografted with human HCT116 cells assessed as effect on lung tissue at 60 to 90 mg/kg, po administered twice daily for 4 weeks and measured every 3 days by HE staining based assay; assay type: organism-based, HCT-116; settings: in vivo, 672 h, dose 60-90 mg/kg
In short: (§1)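 Male 5-week BALB/c nude mice (16−18 g), 0.2 mL of 5 × 10⁷ cells/mL HCT-116 injected into right armpit; at ~100 mm³ randomized, 5/group; intragastric 60 or 90 mg/kg twice daily for 4 weeks; tumor volume and body weight every 3 days; after sacrifice heart, liver, spleen, lung, kidney HE-stained.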

[3] = target: T1, Ephrin type-A receptor 1 (Homo sapiens) (UniProt P21709); assay: Inhibition of EPHA1 (unknown origin) assessed as residual activity at 1 uM relative to control
T1 sequence (whole entry): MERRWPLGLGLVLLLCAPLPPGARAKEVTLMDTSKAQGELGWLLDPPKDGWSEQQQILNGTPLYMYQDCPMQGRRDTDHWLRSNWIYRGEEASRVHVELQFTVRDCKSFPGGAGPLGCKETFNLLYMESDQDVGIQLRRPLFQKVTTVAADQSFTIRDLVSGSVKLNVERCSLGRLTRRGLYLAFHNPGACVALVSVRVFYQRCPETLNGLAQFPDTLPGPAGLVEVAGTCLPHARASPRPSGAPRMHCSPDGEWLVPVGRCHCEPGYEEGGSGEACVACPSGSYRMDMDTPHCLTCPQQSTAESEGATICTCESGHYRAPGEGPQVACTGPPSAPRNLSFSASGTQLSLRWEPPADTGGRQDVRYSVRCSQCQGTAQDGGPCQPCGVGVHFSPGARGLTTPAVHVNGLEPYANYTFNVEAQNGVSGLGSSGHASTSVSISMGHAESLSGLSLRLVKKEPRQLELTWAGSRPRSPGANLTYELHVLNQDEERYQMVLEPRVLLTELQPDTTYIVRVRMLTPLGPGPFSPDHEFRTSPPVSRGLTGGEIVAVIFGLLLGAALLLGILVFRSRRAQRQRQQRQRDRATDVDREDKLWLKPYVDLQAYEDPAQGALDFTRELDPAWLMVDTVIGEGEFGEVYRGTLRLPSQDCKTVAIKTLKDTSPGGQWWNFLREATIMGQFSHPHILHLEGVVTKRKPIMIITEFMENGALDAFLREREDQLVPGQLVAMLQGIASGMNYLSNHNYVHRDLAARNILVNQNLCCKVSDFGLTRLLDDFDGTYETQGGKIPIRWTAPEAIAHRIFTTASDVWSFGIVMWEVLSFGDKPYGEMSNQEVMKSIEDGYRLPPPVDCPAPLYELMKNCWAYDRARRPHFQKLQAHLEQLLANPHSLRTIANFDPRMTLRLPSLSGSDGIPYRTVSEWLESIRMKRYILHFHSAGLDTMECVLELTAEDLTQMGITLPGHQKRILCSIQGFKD
In short: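 Single-concentration screen at 1 μmol/L against a panel of 208 kinases, run as a commercial service; activity expressed relative to control.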

HT-29 = assay: Cytotoxicity against human HT-29 cells assessed as reduction in cell viability incubated for 72 hrs by MTT assay; assay type: functional, cell-based; settings: HT-29, 72 h
[4] = target: Dual specificity protein kinase CLK2 (Homo sapiens, UniProt P49760); assay: Inhibition of human CLK2 incubated for 2 hrs
[5] = MRT(0 to t) in Sprague-Dawley rat at 25 mg/kg, po measured up to 48 hrs by LC-MS/MS analysis; assay type: ADME, organism-based; settings: in vivo
In short: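 Overnight-fasted male SD rats (250−270 g, n = 3/group), single oral 25 mg/kg in 5% CMC-Na (reference sodium salt in phosphate buffer); plasma at 0.25–48 h (12 timepoints), stored −40 °C; LC−MS/MS with internal-standard calibration 3–3000 ng/mL; parameters fitted by model.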

[6] = target: T2, Aldehyde dehydrogenase 1A1 (Homo sapiens) (UniProt P00352); assay: Inhibition of ALDH1A1 in human HCT116 cells at 5 uM after 24 hrs by aldefluor staining based fluorescence analysis; assay type: cell-based; settings: HCT-116
T2 sequence (whole entry): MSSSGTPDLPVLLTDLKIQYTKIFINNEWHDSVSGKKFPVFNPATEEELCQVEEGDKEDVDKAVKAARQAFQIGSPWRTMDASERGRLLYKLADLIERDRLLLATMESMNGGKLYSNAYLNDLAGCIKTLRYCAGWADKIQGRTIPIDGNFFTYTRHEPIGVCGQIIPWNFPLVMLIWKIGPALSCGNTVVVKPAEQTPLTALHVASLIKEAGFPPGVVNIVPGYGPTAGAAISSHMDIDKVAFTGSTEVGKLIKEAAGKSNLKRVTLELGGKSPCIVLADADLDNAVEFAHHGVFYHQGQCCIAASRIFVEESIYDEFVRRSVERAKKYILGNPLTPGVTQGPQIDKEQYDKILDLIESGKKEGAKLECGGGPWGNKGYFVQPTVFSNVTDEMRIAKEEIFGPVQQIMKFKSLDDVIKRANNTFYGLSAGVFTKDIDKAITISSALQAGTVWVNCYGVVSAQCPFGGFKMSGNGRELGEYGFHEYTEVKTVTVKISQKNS
In short: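 HCT-116 cells, 2 × 10⁵/well, grown overnight at 37 °C, 5% CO₂, then treated 24 h (vehicle DMSO). Aldefluor staining read in FITC channel by FACS for proportion of ALDH⁺ cells; DEAB-pretreated cells set baseline fluorescence.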

HCT-116 [7] = assay: Induction of apoptosis in human HCT116 cells assessed as necrotic cells at 10 uM after 24 hrs by annexin V-FITC/propidium iodide staining based flow cytometry (reference value: 5.6%); assay type: functional
[8] = Toxicity in BALB/c mouse xenografted with human HCT116 cells assessed as effect on liver tissue at 60 to 90 mg/kg, po administered twice daily for 4 weeks and measured every 3 days by HE staining based assay; assay type: organism-based, HCT-116; settings: in vivo, 672 h, dose 60-90 mg/kg; in short: as §1
HCT-116 [9] = assay: Effect on Wnt/beta-Catenin signaling in human HCT116 cells assessed as reduction in S100A4 mRNA level at 20 uM after 24 hrs by RT-qPCR analysis; assay type: functional, cell-based
In short: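 HCT-116 cells treated 24 h; total RNA by TRIZOL, one-step RT-qPCR: 55 °C 10 min, 95 °C 1 min, then 39 cycles of 95 °C 10 s and 60 °C 30 s, with melting-curve and no-template controls. β-Actin as internal standard; relative expression by 2^−ΔΔCt, mean ± SD (n = 3).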

HCT-116 [10] = assay: Induction of apoptosis in human HCT116 cells assessed as necrotic cells at 5 uM after 24 hrs by annexin V-FITC/propidium iodide staining based flow cytometry (reference value: 5.6%); assay type: functional

Dual specificity protein kinase CLK2, sequence (P49760 whole entry): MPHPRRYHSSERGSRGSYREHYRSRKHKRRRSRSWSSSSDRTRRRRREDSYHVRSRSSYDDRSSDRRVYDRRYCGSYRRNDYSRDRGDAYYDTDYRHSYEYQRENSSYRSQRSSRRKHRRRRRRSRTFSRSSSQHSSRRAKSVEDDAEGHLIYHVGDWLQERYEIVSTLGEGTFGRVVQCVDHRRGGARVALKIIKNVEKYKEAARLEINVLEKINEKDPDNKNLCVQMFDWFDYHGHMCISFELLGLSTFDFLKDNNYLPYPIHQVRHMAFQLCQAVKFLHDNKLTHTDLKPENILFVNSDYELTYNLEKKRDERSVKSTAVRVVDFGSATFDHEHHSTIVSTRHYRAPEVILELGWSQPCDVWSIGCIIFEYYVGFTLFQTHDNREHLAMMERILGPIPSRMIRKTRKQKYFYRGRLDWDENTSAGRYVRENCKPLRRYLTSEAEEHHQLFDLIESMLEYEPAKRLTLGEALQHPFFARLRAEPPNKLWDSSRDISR

Question: With `O=C(NCCO)c1ccc2c(c1)nc(Nc1cccc(Cl)c1)c1ccncc12` as the compound, how does the inhibition (HCT-116 [1]) read?
Answer: Active

Question: What about the Activity [2] of the same compound?
Answer: Non-Toxic

Question: What about the Activity [3] of the same compound?
Answer: 45.2%

Question: And the IC50 (HT-29)?
Answer: 5.18 µM

Question: And the IC50 [4]?
Answer: 0.0327 µM

Question: What about the MRT last at 48 h [5] of the same compound?
Answer: 6.21 h

Question: And the inhibition [6]?
Answer: 77%

Question: And the Activity (HCT-116 [7])?
Answer: 7.6%

Question: What about the Activity [8] of the same compound?
Answer: Non-Toxic

Question: What about the Activity (HCT-116 [9]) of the same compound?
Answer: Active

Question: And the Activity (HCT-116 [10])?
Answer: 7%
